How the values were obtained:
Assay type in all cases: functional
U-251 = experiment: Cytotoxicity against human U251 cells assessed as cell growth at 10^-5 M after 48 hrs by SRB assay; settings: U-251, 48 h, read-out: Activity
How it was run: (§1)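 NCI human tumor cell line panel from nine cancer types. Each line was inoculated and preincubated 24–48 h, then exposed to a single concentration (10^-5 M) for 48 h. Growth was read by sulforhodamine B protein staining, measured spectrophotometrically. Value reported as percent growth of treated cells relative to untreated controls.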

HOP-62 = experiment: Growth inhibition of human HOP62 cells after 48 hrs by SRB assay; settings: HOP-62, 48 h
How it was run: (§2)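 NCI panel of about 60 human tumor lines, 48 h continuous exposure at five 10-fold dilutions from 10^-4 to 10^-8 M. SRB protein staining was read as absorbance at time zero, in untreated controls and at each concentration. GI50 is the concentration giving 50% lower net protein increase than controls. TGI is where Ti = Tz, and LC50 is 50% protein loss versus start.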

SK-MEL-2 = experiment: Cytotoxicity against human SK-MEL-2 cells assessed as cell growth at 10^-5 M after 48 hrs by SRB assay; settings: SK-MEL-2, 48 h, read-out: Activity; how it was run: as §1
DU-145 = experiment: Growth inhibition of human DU145 cells after 48 hrs by SRB assay; settings: DU-145, 48 h; how it was run: as §2
K562 = experiment: Cytotoxicity against human K562 cells assessed as cell growth at 10^-5 M after 48 hrs by SRB assay; settings: K562, 48 h, read-out: Activity
How it was run: (§3)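 NCI 60-cell-line one-dose primary screen: cells inoculated and preincubated 24–48 h, then test agent added at a single 10^-5 M concentration for a further 48 h. Endpoint is sulforhodamine B protein staining read spectrophotometrically. Reported as percent growth relative to untreated control cells.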

COLO 205 = experiment: Growth inhibition of human COLO205 cells after 48 hrs by SRB assay; settings: COLO 205, 48 h; how it was run: as §2
MDA-MB-231 [1] = experiment: Cytotoxicity against human MDA-MB-231 cells assessed as cell growth at 10^-5 M after 48 hrs by SRB assay; settings: MDA-MB-231, 48 h, read-out: Activity; how it was run: as §3
RXF 393 = experiment: Growth inhibition of human RXF393 cells after 48 hrs by SRB assay; settings: RXF 393, 48 h
How it was run: (§4)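 NCI 60-cell-line human tumor panel. Cells were inoculated and preincubated for 24–48 h, then exposed continuously to compound for 48 h. Primary screen used a single 10^-5 M concentration. Growth was measured by sulforhodamine B protein staining, read spectrophotometrically, and reported as percent growth versus untreated controls. Selected compounds were also run at five 10-fold dilutions (10^-4 to 10^-8 M) to derive GI50 from time-zero-corrected absorbances.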

[2] = Cytotoxicity against human Hs 578T cells assessed as cell growth at 10^-5 M after 48 hrs by SRB assay; settings: read-out: Activity; how it was run: as §3
Malme-3M = experiment: Cytotoxicity against human MALME-3M cells assessed as cell growth at 10^-5 M after 48 hrs by SRB assay; settings: read-out: Activity; how it was run: as §3
SK-MEL-28 = experiment: Cytotoxicity against human SK-MEL-28 cells assessed as cell growth at 10^-5 M after 48 hrs by SRB assay; settings: SK-MEL-28, 48 h, read-out: Activity; how it was run: as §1
[3] = tested on: Photobacterium leiognathi; experiment: Antibacterial activity against Photobacterium leiognathi Sh1 assessed as inhibition of bacterial luminescence at 0.25 mg/mL after 10 mins by bioluminometry-based acute action test; design: scale not given: the % may be the effect or the level left
How it was run: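 Marine P. leiognathi Sh1 (Azov Sea shrimp isolate) diluted in chloride solution to 10^5 cells/mL; compounds suspended in DMSO mixed with 1 mL bacterial suspension. Acute test: 10 min at 25 °C, then bioluminescence measured by bioluminometer as % of compound-free control. Tetracycline reference.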

SF-268 = experiment: Cytotoxicity against human SF268 cells assessed as cell growth at 10^-5 M after 48 hrs by SRB assay; settings: SF-268, 48 h, read-out: Activity; how it was run: as §1
MCF7 = experiment: Cytotoxicity against human MCF7 cells assessed as cell growth at 10^-5 M after 48 hrs by SRB assay; settings: MCF7, 48 h, read-out: Activity; how it was run: as §3
UO-31 = experiment: Cytotoxicity against human UO31 cells assessed as cell growth at 10^-5 M after 48 hrs by SRB assay; settings: UO-31, 48 h, read-out: Activity; how it was run: as §1
LOX IMVI = experiment: Growth inhibition of human LOXIMVI cells after 48 hrs by SRB assay; how it was run: as §2
MDA-MB-231 [4] = experiment: Growth inhibition of human MDA-MB-231 cells after 48 hrs by SRB assay; settings: MDA-MB-231, 48 h; how it was run: as §2
CCRF-CEM = experiment: Growth inhibition of human CCRF-CEM cells after 48 hrs by SRB assay; how it was run: as §2
[5] = tested on: Photobacterium leiognathi; experiment: Antibacterial activity against Photobacterium leiognathi Sh1 assessed as inhibition of bacterial luminescence at 0.025 mg/mL after 10 mins by bioluminometry-based chronic action test; design: scale not given: the % may be the effect or the level left; settings: in the assay text read “after 16 to 18 hrs” for “after 10 mins”
How it was run: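 Chronic (growth plus luminescence) test with P. leiognathi Sh1 at 10^5 cells/mL in chloride solution, compounds added in DMSO. After 10 min at 25 °C, growth medium added at 1:50 and the mix incubated 16–18 h at 30 °C. Luminescence then measured by bioluminometer as % of untreated control. Tetracycline reference.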

ACHN [6] = experiment: Cytotoxicity against human ACHN cells assessed as cell growth at 10^-5 M after 48 hrs by SRB assay; settings: read-out: Activity; how it was run: as §3
T47D [7] = experiment: Growth inhibition of human T47D cells after 48 hrs by SRB assay; how it was run: as §4
SNB-75 = experiment: Cytotoxicity against human SNB75 cells assessed as cell growth at 10^-5 M after 48 hrs by SRB assay; settings: SNB-75, 48 h, read-out: Activity; how it was run: as §1
ACHN [8] = experiment: Growth inhibition of human ACHN cells after 48 hrs by SRB assay; how it was run: as §2
786-0 = experiment: Growth inhibition of human 786-0 cells after 48 hrs by SRB assay; settings: 786-0, 48 h; how it was run: as §2
T47D [9] = experiment: Cytotoxicity against human T47D cells assessed as cell growth at 10^-5 M after 48 hrs by SRB assay; settings: read-out: Activity; how it was run: as §1
NCI-H460 = experiment: Cytotoxicity against human NCI-H460 cells assessed as cell growth at 10^-5 M after 48 hrs by SRB assay; settings: NCI-H460, 48 h, read-out: Activity; how it was run: as §1
PC-3 = experiment: Cytotoxicity against human PC3 cells assessed as cell growth at 10^-5 M after 48 hrs by SRB assay; settings: PC-3, 48 h, read-out: Activity; how it was run: as §1
[10] = read-out: pLC50 (the source's name) (converted)

**Q.** What does the source list for `CCC1C2CCC(C2)C1NC(=O)CSc1nc2ccccc2c2nc(=O)c(-c3ccc(OC)cc3)nn12` (configuration not stated)?
**A.** growth at 10 µM (U-251): -98.9%; GI50 (HOP-62): 2.45 µM; CC50 (HOP-62; [10]): 36.3 µM; TGI (HOP-62; read-out: pTGI (converted)): 11.5 µM; growth at 10 µM (SK-MEL-2): 56.5%; GI50 (DU-145): 3.16 µM; CC50 (DU-145; [10]): > 50.1 µM; TGI (DU-145; read-out: pTGI (converted)): 37.2 µM; growth at 10 µM (K562): 39.2%; GI50 (COLO 205): 3.47 µM; CC50 (COLO 205; [10]): > 50.1 µM; TGI (COLO 205; read-out: pTGI): > 50.1 µM; growth at 10 µM (MDA-MB-231 [1]): 22.5%; GI50 (RXF 393): 1.48 µM; CC50 (RXF 393; [10]): 17.4 µM; TGI (RXF 393; read-out: pTGI (converted)): 4.17 µM; growth at 10 µM [2]: -9.67%; growth at 10 µM (Malme-3M): -29.2%; growth at 10 µM (SK-MEL-28): 68.7%; Activity [3]: 90.9%; growth at 10 µM (SF-268): 66.3%; growth at 10 µM (MCF7): 48.2%; growth at 10 µM (UO-31): -12.7%; GI50 (LOX IMVI): 3.55 µM; CC50 (LOX IMVI; [10]): > 50.1 µM; TGI (LOX IMVI; read-out: pTGI (converted)): 18.2 µM; GI50 (MDA-MB-231 [4]): 3.09 µM; CC50 (MDA-MB-231 [4]; [10]): > 50.1 µM; TGI (MDA-MB-231 [4]; read-out: pTGI (converted)): 20.9 µM; GI50 (CCRF-CEM): 2 µM; CC50 (CCRF-CEM; [10]): > 50.1 µM; TGI (CCRF-CEM; read-out: pTGI): > 50.1 µM; Activity [5]: 85.3%; growth at 10 µM (ACHN [6]): -17.1%; GI50 (T47D [7]): 3.72 µM; CC50 (T47D [7]; [10]): > 50.1 µM; TGI (T47D [7]; read-out: pTGI): > 50.1 µM; growth at 10 µM (SNB-75): 4.94%; GI50 (ACHN [8]): 1.91 µM; CC50 (ACHN [8]; [10]): > 50.1 µM; TGI (ACHN [8]; read-out: pTGI): > 50.1 µM; GI50 (786-0): 3.02 µM; CC50 (786-0; [10]): > 50.1 µM; TGI (786-0; read-out: pTGI (converted)): 15.8 µM; growth at 10 µM (T47D [9]): -11.3%; growth at 10 µM (NCI-H460): 56%; growth at 10 µM (PC-3): 55.1%
